Seven compounds from ChEMBL document CHEMBL4819098, “Novel 1,2,4-triazine-quinoline hybrids: The privileged scaffolds as potent multi-target inhibitors of LPS-induced inflammatory response via dual COX-2 and 15-LOX inhibition” (Eur J Med Chem, 2021) can be followed below.

Data set [1] concerns RAW264.7. The data set is described as follows: Inhibition of LPS-induced 15(S)-HETE production in mouse RAW264.7 cells preincubated for 2 hrs followed by LPS stimulation and measured after 20 hrs by ELISA. The class given is functional, cell-based. (In an ELISA, binding on a coated surface is turned into a signal by an enzyme label.)
Data set [2] has as its target T1, Prostaglandin G/H synthase 1 (Ovis aries, UniProt P05979).
T1 sequence (P05979 whole entry): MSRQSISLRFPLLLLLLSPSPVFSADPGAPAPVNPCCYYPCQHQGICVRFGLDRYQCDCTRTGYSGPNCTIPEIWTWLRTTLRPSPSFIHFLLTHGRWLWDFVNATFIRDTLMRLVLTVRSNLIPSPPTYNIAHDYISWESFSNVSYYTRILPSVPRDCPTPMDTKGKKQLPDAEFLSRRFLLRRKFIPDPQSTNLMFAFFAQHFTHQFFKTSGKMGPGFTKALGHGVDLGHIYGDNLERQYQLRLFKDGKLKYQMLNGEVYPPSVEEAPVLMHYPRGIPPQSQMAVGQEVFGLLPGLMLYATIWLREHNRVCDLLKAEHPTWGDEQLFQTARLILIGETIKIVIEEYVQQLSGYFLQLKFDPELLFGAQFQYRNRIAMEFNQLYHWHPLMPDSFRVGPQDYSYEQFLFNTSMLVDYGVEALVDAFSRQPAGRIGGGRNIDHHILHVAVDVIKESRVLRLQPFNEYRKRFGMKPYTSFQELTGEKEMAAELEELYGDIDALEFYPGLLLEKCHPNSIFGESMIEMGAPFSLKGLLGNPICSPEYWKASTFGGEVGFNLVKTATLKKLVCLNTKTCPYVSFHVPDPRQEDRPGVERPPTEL
The data set is described as follows: Inhibition of ovine COX-1 using arachidonic acid as substrate preincubated with enzyme for 5 mins followed by substrate addition by colorimetric analysis.

Data set [3] can be described thus: Inhibition of soybean 15-LOX using arachidonic acid or linolenic acid as substrate in presence of hydrogen peroxide incubated for 5 mins by colorimetric analysis. Also on record: species or system Glycine max.
A short description of data set [4]: Selectivity index, ratio of IC50 for ovine COX-1 to IC50 for human recombinant COX-2. In outline: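 Enzyme kit assay with ovine COX-1 and human recombinant COX-2. IC50 determined from three replicates. Selectivity index taken as IC50(COX-1)/IC50(COX-2).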
The subject of data set [5] is RAW264.7. Briefly: Inhibition of LPS-induced TNFalpha production in mouse RAW264.7 cells preincubated for 2 hrs followed by LPS stimulation and measured after 20 hrs by ELISA. The class given is functional, cell-based.
The test system of data set [6] is RAW264.7. Briefly: Cytotoxicity against mouse RAW264.7 cells assessed as reduction in cell viability by MTS assay. It is filed as cell-based. In outline:
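RAW 264.7 macrophage viability at the tested concentrations measured by MTS assay.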

For data set [7], the system named is RAW264.7. Briefly: Inhibition of LPS-induced IL-6 production in mouse RAW264.7 cells preincubated for 2 hrs followed by LPS stimulation and measured after 20 hrs by ELISA. It is filed as functional, cell-based.
The target of data set [8] is T2, Prostaglandin G/H synthase 2 (Homo sapiens, UniProt P35354).
T2 sequence (P35354 whole entry): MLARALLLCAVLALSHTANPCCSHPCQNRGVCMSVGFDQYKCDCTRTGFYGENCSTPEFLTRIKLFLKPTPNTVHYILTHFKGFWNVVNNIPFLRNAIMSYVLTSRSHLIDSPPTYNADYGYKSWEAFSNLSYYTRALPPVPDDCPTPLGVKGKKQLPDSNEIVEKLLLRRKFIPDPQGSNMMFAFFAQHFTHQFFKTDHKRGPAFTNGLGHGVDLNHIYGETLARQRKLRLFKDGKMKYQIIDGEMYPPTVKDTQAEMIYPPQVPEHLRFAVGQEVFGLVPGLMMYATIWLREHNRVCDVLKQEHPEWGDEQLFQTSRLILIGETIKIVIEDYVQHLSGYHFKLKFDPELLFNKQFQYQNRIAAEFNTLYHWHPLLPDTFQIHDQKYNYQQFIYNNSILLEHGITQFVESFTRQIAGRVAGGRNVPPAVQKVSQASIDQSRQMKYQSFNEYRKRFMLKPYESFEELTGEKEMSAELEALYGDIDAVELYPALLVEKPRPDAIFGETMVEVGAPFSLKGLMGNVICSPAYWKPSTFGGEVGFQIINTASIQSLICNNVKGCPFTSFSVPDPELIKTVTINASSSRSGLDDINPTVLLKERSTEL
Briefly: Inhibition of human recombinant COX-2 using arachidonic acid as substrate preincubated with enzyme for 5 mins followed by substrate addition by colorimetric analysis.

In data set [9] the test system is RAW264.7. Briefly: Inhibition of LPS-induced NO production in mouse RAW264.7 cells preincubated for 2 hrs followed by LPS stimulation and measured after 20 hrs by DAF-FM based fluorescence analysis. It is filed as functional, cell-based.
Data set [10] concerns RAW264.7. The data set is described as follows: Antioxidant activity in mouse RAW264.7 cells assessed as inhibition of LPS-induced intracellular ROS production preincubated for 2 hrs followed by LPS stimulation and measured after 20 hrs by DCFH-DA staining based fluorescence analysis. The class given is functional, cell-based.
The target in data set [11] is T3, Prostaglandin G/H synthase 2 (Homo sapiens) (UniProt P35354).
T3 sequence (whole entry): T2 sequence (P35354 whole entry)
Briefly: Potency index, ratio of diclofenac sodium IC50 to test compound IC50 for human recombinant COX-2 using arachidonic acid as substrate preincubated with enzyme for 5 mins followed by substrate addition by colorimetric analysis.

In general, IC50 refers to the point on the concentration scale where inhibition reaches its midpoint.

In the case of `O=c1c(Cc2cccs2)n[nH]c(=S)n1/N=C/c1cc2ccccc2nc1O`, the IC50 in the data set on RAW264.7 [1] is more than 50 µM; in data set [2], 11.1 µM; in [3], 2.13 µM; in the data set on RAW264.7 [5] it was more than 50 µM; with RAW264.7 [7], more than 50 µM; in [8] it was 0.079 µM. Moreover, the figures for the IC50 in the data set with RAW264.7 [9] and in the data set with RAW264.7 [10] were 9.37 µM and more than 50 µM, respectively. Moreover, the Ratio IC50 in data set [4] was 140. In the data set on RAW264.7 [6], the Activity result is “Non-Toxic”.
On to `COc1cc(Cc2n[nH]c(=S)n(/N=C/c3cc4cc(C)ccc4nc3O)c2=O)ccc1O`, for which the IC50 in the data set on RAW264.7 [1] was more than 50 µM; in [2], 10.3 µM; in [3], 1.97 µM; with RAW264.7 [5], more than 50 µM; in the data set on RAW264.7 [7], more than 50 µM; in [8], 0.085 µM. For the same compound, the IC50 with RAW264.7 [9] and in the data set on RAW264.7 [10] was more than 50 µM in each case. Also, the Ratio IC50 in [4] stood at 121. The Activity result in the data set with RAW264.7 [6] is recorded as “Non-Toxic”.
For `O=c1c(Cc2ccccc2)n[nH]c(=S)n1/N=C/c1cc2ccccc2nc1O`, the 50% inhibitory concentration (IC50) in the data set on RAW264.7 [1] is more than 50 µM; in [2], 11.3 µM; in data set [3], 2.12 µM; in the data set with RAW264.7 [5] it was more than 50 µM; in the data set with RAW264.7 [7] it was more than 50 µM; in data set [8], 0.054 µM. Besides, the IC50 with RAW264.7 [9] and with RAW264.7 [10] was more than 50 µM in each case. In addition, the Ratio IC50 in data set [4] came to 209; in [11] it was 15.6. Moreover, the Activity entry with RAW264.7 [6] is listed as “Non-Toxic”.
`COc1ccc2nc(O)c(/C=N/n3c(=S)[nH]nc(Cc4cc(OC)c(OC)c(OC)c4)c3=O)cc2c1`: the IC50 was more than 50 µM in the data set with RAW264.7 [1]; 11.8 µM in data set [2]; 2.57 µM in data set [3]; more than 50 µM with RAW264.7 [5]; more than 50 µM with RAW264.7 [7]; 0.06 µM in [8]. In addition, the IC50 in the data set on RAW264.7 [9] and in the data set on RAW264.7 [10] was more than 50 µM in each case. The Ratio IC50 was 197 in [4] and 14 in data set [11]. For the same compound, the Activity entry with RAW264.7 [6] is “Non-Toxic”.
For the compound `Cc1ccc2nc(O)c(/C=N/n3c(=S)[nH]nc(Cc4cccs4)c3=O)cc2c1`, the concentration for half-maximal inhibition (IC50) in the data set with RAW264.7 [1] worked out at 7.13 µM; in data set [2], 9 µM; in [3] it was 2.38 µM; in the data set on RAW264.7 [5], 3.4 µM; with RAW264.7 [7], 11.8 µM; in data set [8], 0.11 µM. Moreover, the results for the IC50 in the data set on RAW264.7 [9] and in the data set with RAW264.7 [10] were 36.8 µM and 10.9 µM, respectively. Besides, the Ratio IC50 in data set [4] worked out at 81.8; in data set [11], 7.6. In addition, in the data set on RAW264.7 [6], the Activity entry is listed as “Non-Toxic”.
As for `CC(C)Oc1ccc2nc(O)c(/C=N/n3c(=S)[nH]nc(Cc4ccccc4)c3=O)cc2c1`, the IC50 came to 0.42 µM with RAW264.7 [1]; 6.6 µM in data set [2]; 3.49 µM in data set [3]; 34.6 µM with RAW264.7 [5]; 12.9 µM in the data set on RAW264.7 [7]; 0.32 µM in data set [8]. In addition, the IC50 in the data set on RAW264.7 [9] is more than 50 µM; with RAW264.7 [10] it was 1.91 µM. Further, the Ratio IC50 in data set [4] stood at 20.6; in data set [11], 2.6. In addition, in the data set with RAW264.7 [6], the Activity result is recorded as “Non-Toxic”.
As for `Cc1ccc2nc(O)c(/C=N/n3c(=S)[nH]nc(Cc4ccccc4)c3=O)cc2c1`, the IC50 came out at 21.3 µM in the data set with RAW264.7 [1]; 5.9 µM in [2]; 2.66 µM in data set [3]; 30.3 µM in the data set with RAW264.7 [5]; 13.5 µM in the data set with RAW264.7 [7]; 0.28 µM in data set [8]. Moreover, the half-maximal inhibitory concentration (IC50) in the data set with RAW264.7 [9] was determined as 33.5 µM; in the data set on RAW264.7 [10], 7.31 µM. The Ratio IC50 came to 21.1 in data set [4] and 3 in data set [11]. Besides, in the data set with RAW264.7 [6], the Activity result is “Non-Toxic”.
